# From PubChem
# Most compounds without a hit are left out; they make up all but 1.7% or so of the library.
# LMPTP block – LMPTP (human) inhibition; inhibition, % at 20 µM; recombinant LMPTP-A, OMFP fluorogenic substrate, fluorescence intensity; P24666; actives 0.22% (n = 360,000);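 active = compounds that cut the enzyme signal by at least half of the control window in the single-dose screen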;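 note: plate controls were DMSO wells with enzyme plus substrate for no effect and substrate without enzyme for full effect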
# Target sequence (P24666 whole entry, looked up): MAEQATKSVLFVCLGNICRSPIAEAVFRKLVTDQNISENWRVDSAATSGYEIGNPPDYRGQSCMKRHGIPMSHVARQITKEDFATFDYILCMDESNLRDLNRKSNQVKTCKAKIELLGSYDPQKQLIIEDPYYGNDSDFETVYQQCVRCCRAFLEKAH
#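 Test system – LMPTP-A phosphatase enzyme · Quantity – 0.625 nM LMPTP-A final · Reagent – OMFP substrate, 400 µM final · Dosing – one test concentration per compound, 20 µM, with 3% DMSO overall · Timing – 50 min enzyme reaction at room temperature, protected from light · Detection – fluorescence intensity · Controls – substrate-only low control, DMSO enzyme-plus-substrate high control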
# Scp-1 inhibitor – inhibitors of human Scp-1 phosphatase. Recombinant Scp1, phosphopeptide, malachite green phosphate absorbance. inhibition, % at 20 µM. actives 0.88% (n = 340,000). AID 493091;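 active = inhibition above about 50% at 20 µM, limit read from the data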;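 note: plate controls were DMSO wells with enzyme for no effect and wells lacking enzyme for full effect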
# Target sequence (Q9GZU7 76-261 limits assumed): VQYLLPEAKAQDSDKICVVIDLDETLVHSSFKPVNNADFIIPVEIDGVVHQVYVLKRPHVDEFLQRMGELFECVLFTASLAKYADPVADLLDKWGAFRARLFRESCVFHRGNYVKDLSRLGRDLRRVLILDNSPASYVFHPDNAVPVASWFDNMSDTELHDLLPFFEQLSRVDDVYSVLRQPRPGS
#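 Test system – truncated SCP-1 phosphatase (76-261aa) · Reagent – Phosphorylated 17-residue peptide substrate · Incubation – 45 min room-temperature reaction, 5 min colour, 30 min stabiliser · Detection – colorimetric phosphate reagent with accelerator and stabiliser, absorbance at 630 nm · Measure – % inhibition at 20 µM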
# DNMT1 inh – inhibitors of human DNMT1. DNMT1 molecular beacon, Hinp1I cleavage, fluorescence. inhibition (reported as % activation of signal), % at 10 µM. actives 0.83% (n = 360,000); in the data active = inhibition above about 50%
# SUMO1-SIM PPI – SUMO1-SIM interaction modulation | SUMO1 binding to a labelled peptide, TR-FRET, 1 h | inhibition, % at 20 µM | actives 0.33% (n = 360,000) | P63165; in the data active = inhibition above about 37%
# Target sequence (P63165 whole entry, looked up): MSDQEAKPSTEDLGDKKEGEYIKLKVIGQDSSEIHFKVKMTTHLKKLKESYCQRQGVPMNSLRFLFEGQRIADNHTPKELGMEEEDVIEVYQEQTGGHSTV
# STEP inh – blocks human striatal-enriched tyrosine phosphatase | actives 0.25% (n = 360,000) | recombinant STEP, OMFP fluorogenic substrate, fluorescence | inhibition, % at 20 µM;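 active = inhibition at 20 µM, scaled per plate between control wells, above about 37%, limit read from the data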;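 note: 0% = DMSO with enzyme and substrate and 100% = substrate only without enzyme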
#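 medium = Bis-Tris buffer pH 6.0, 2.5 mM DTT, 0.005% Tween 20 | test system = STEP (striatal-enriched tyrosine phosphatase) enzyme, cell-free | measure = normalized % inhibition | compound dosing = 20 µM, 1% DMSO | also added = 25 µM OMFP | schedule = reaction 20 min, ambient temperature | measured by = fluorescence read at 480 nm ex / 540 nm em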
# Beacon interf DR – counter-screen for DNMT1 inhibitors: spectral interference, dose response; shares compounds with DNMT1 inh; molecular beacon fluorescence; IC50, µM; 200 tested, under 10 active; AID 602382; call rule not given here
# DNMT1 confirm – confirmation of human DNMT1 inhibitors | inhibition, % at 10 µM | shares compounds with DNMT1 inh | actives 8% (n = 2,300) | DNMT1 molecular beacon HinP1I cleavage, fluorescence;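 active = average inhibition of at least 30% in the single-concentration confirmation test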
# Beacon interf – beacon fluorescence artifact counter-screen; shares compounds with DNMT1 inh; DNMT1 molecular beacon spectral interference counterscreen, fluorescence 485/520; activation (fluorescence interference), % at 10 µM; actives 1% (n = 2,300);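 active = activation of at least 30% at 10 µM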;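 note: DNMT1 catalytic domain with a HinP1I cleavage step and a FAM/dabcyl DNA beacon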
# An asterisk follows results filed as active; . = no result given.
SMILES,LMPTP block,Scp-1 inhibitor,DNMT1 inh,SUMO1-SIM PPI,STEP inh,DNMT1 confirm,Beacon interf,others
O=C(Nc1ccc2oc(-c3cccc4ccccc34)nc2c1)c1ncn[nH]1,0,-2,67*,8,5,3,-2,
NC1=NC(=O)/C(=C\c2ccco2)S1,3,63*,74*,28,5,8,-1,
CC1CCN(S(=O)(=O)c2ccc(C(=O)N3CCCC3C(=O)O)cc2)CC1 (stereo unspecified),-1,1,1,3,-4,.,.,
Cc1nnc(NC(=O)CSc2ccc(-c3ccco3)nn2)s1,9,17,53*,24,12,0,2,
Cc1cc(OCC(=O)Nc2ccc(N3CCCC3)cc2)cc(C)c1Cl,4,-1,71*,11,3,1,-7,
O=C1CN(C(=O)NCC(=O)N[C@H](Cc2ccccc2)C(=O)O)c2ccccc2N1,-1,-7,74*,2,-1,1,6,
CCN(CC)S(=O)(=O)c1cccc(N=NC2=C(O)CCCC2=O)c1,1,2,-6,-11,0,.,.,
O=C(Nc1ccc(-c2nc3ncccc3o2)cc1)c1ccc([N+](=O)[O-])o1,4,-2,50*,-17,5,-2,-1,
Cc1ccc(C(=O)N2CCN(S(=O)(=O)c3ccccc3[N+](=O)[O-])CC2)o1,0,34,14,-2,4,.,.,
O=C1Cc2cccc(=O)c(O)c2C(=O)O1,0,.,81*,10,22,10,2,
CCc1nc(NCc2cccs2)c2nnn(Cc3ccccc3)c2n1,-3,.,67*,1,4,0,4,
Cc1sc(NC(=O)c2sc3nc4c(C)cccc4cc3c2N)c(C#N)c1C,3,-4,88*,6,3,9,-1,
N#Cc1c(-c2cccc(Br)c2)cc(-c2ccco2)[nH]c1=O,25,-6,87*,29,2,10,14,
O=C(c1cc(-c2ccco2)nc2ccccc12)N1CCCC(C(F)(F)F)C1 (stereo unspecified),4,40,66*,5,4,1,-2,
CCN(C(=O)COC(=O)CCC(=O)c1ccccc1)c1c(N)n(Cc2ccccc2)c(=O)[nH]c1=O,0,-1,1,-5,1,.,.,
CCCCNC(=O)C1(C)CCN1Cc1ccc(C#N)cc1 (stereo unspecified),-2,.,1,3,3,.,.,
c1ccc(-c2noc(CC3CCCCC3)n2)nc1,-1,-17,-2,0,-4,.,.,
CN(CC(=O)Nc1c(Cl)cccc1Cl)C(=O)Cn1[nH]c(=O)c2ccccc2c1=O,-2,-4,3,3,0,.,.,
Cc1ccc(-n2c(C)cc(C(=O)OCC(=O)N3CCOCC3)c2C)cc1,-2,-12,-6,-6,0,.,.,
O=C1/C(=C/c2ccco2)Cc2ccccc21,-1,-2,59*,-16,0,5,1,
O=C(Nc1ccc(Cl)cc1)Nc1cccnc1,1,0,-1,0,-3,.,.,
O=C(O)C1Oc2cc3ccccc3cc2O1,23,50,55*,4,16,5,4,
COc1ccccc1NC(=O)CCCC(=O)OCC(F)(F)C(F)F,-1,-2,9,-3,2,.,.,
NC(=O)CC(NC(=O)c1ccc(Br)cc1)c1ccc(N2CCN(c3ccccn3)CC2)c([N+](=O)[O-])c1 (stereo unspecified),0,-2,-3,-13,2,.,.,
Cc1ccc(NC(=O)C(=O)NN)cc1,-2,-4,75*,5,-3,3,-1,
SMILES,LMPTP block,Scp-1 inhibitor,DNMT1 inh,SUMO1-SIM PPI,STEP inh,DNMT1 confirm,Beacon interf,others
OC(c1ccccc1)C(Nc1ccccn1)c1ccccc1 (stereo unspecified),-1,1,55*,0,-1,2,8,
O=C1CC2(CCCC2)C(=O)N1CN1CCN(S(=O)(=O)c2ccc(Cl)c(Cl)c2)CC1,-2,-6,3,1,0,.,.,
COc1ccc(OC)c(C(c2c(C)[nH][nH]c2=O)c2c(C)[nH][nH]c2=O)c1,0,1,-11,-1,-3,.,.,
COc1cc2ccc(CC(N)=O)cc2cc1OC,22,.,52*,8,-1,-1,-1,
Cc1nc(C)c(C(=O)Nc2cccc(F)c2)s1,1,-9,8,-1,-1,.,.,
C[C@H](NC(=O)COc1ccc(Cl)cc1)C(=O)N1CCC2(CC1)NCCc1[nH]cnc12,-2,-9,-1,3,3,.,.,
Cc1ccc(NC(=O)COC(=O)Cn2c(C)csc2=O)c([N+](=O)[O-])c1,2,-3,51*,-20,-1,5,2,
COc1ccccc1NS(=O)(=O)c1cc2c3c(c1)CCN3C(=O)CC2,0,2,84*,2,3,2,2,
O=C(C[C@H]1C/C=C\C[C@H](Cc2ccc(F)cc2)C(=O)O[C@@H](c2ccccc2)CNC1=O)N[C@@H](CO)Cc1ccccc1,-1,-3,63*,-2,-2,0,-6,
C=C/C(C)=C/C[C@H]1C(=C)CCC2[C@](C)(C(=O)O)CCC[C@@]21C (stereo partly specified),2,12,89*,14,-1,2,-7,
CCc1nc2ccc(C(=O)Nc3ccc(C(=O)N(C)C)cc3)cn2c1N(C)CCCc1ccccc1,-2,.,-4,-2,2,.,.,
O=C(N/N=C/c1cn(Cc2cccc(F)c2)c2ccccc12)c1cc(O)cc(O)c1,43,77*,93*,53*,98*,121*,0,Beacon interf DR=>99
Cc1ccc(-c2ccc(CN3C(C)C(=O)N(Cc4cn(Cc5ccco5)nn4)CCS3(=O)=O)cc2)c(C)c1 (stereo unspecified),3,.,-12,3,3,.,.,
O=C(NNC(=O)c1ccccc1F)c1ccc2nc[nH]c2c1,1,11,1,4,-3,.,.,
CCCCn1nnnc1C1(C)CCC(=O)N1CC1CCCCC1 (stereo unspecified),-2,.,.,3,.,.,.,
CCCCN(CC)CCNc1c(NC2CCN(C(=O)OCC)CC2)c(=O)c1=O,-2,-10,66*,7,-1,1,5,
CCN1/C(=C\C(=S)Nc2ccccc2)Sc2ccccc21,1,-3,-4,-10,-2,.,.,
COc1cc(NC(=O)c2ccc(NC3=NC4CS(=O)(=O)CC4S3)cc2)cc(OC)c1OC (stereo unspecified),0,-12,6,3,-1,.,.,
O=C(CSc1nnnn1-c1ccccc1)Nc1nsc(-c2ccc(Cl)cc2)n1,9,0,71*,6,2,0,-4,
COc1ccccc1N1CCN(/N=C/c2ccc(Cl)c([N+](=O)[O-])c2)CC1,2,4,99*,-9,4,35*,6,Beacon interf DR=>99
